TAAR1 antagonist: human TAAR1 antagonism; AID 624466; Q96RJ0; hit rate 1.5% among 360,000; CHO RD-HGA16 TAAR1, Fluo-8 calcium fluorescence, antagonist; inhibition, % at 3 µM;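 active = inhibition above a per-plate cutoff, the mean inhibition of test compounds on that plate plus 3 SD, cut at about 49% in these data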;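 also: 0% = DMSO plus EC80 beta-PEA response and 100% = DMSO alone without agonist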
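System: RD-HGA16 CHO cells with stable hTAAR1 and Gα16 | Probe or stimulus: EC80 β-phenethylamine stimulus | Dosing: 3 µM, single point | Times: Dye loading 75 min at 37 °C, then 30 min room temperature | Measured by: Fluo-8 calcium-sensitive fluorescence | Read-out basis: % inhibition of agonist calcium response | Replicates: n of 1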
GalR3 antag: antagonists of human GalR3; inhibition, % at 3 µM; HEK293 GalR3-CNG cAMP membrane potential fluorescence; galR3 body fused to GalR1 C-terminus; AID 651719; O60755; hit rate 0.44% among 360,000;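 active = inhibition above the screen-wide average plus 3 SD, cut at about 13% in these data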;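 also: forskolin and galanin both at EC90 stimulate the cells; cAMP rise reported by CNG channel membrane potential dye signal; 0% = forskolin plus galanin with DMSO and 100% = forskolin alone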
OX1R antag-1: antagonists of human orexin 1 receptor (OX1R); OX1R-expressing cells, FRET antagonist read-out; inhibition, % at 6.6 µM; hit rate 1.8% among 330,000; in the data active = inhibition mostly above about 38%, no sharp cut-off; inactive = mostly below about 40%;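 also: 0% = agonist challenge alone and 100% = reference antagonist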
Target sequence (O43613 whole entry, looked up): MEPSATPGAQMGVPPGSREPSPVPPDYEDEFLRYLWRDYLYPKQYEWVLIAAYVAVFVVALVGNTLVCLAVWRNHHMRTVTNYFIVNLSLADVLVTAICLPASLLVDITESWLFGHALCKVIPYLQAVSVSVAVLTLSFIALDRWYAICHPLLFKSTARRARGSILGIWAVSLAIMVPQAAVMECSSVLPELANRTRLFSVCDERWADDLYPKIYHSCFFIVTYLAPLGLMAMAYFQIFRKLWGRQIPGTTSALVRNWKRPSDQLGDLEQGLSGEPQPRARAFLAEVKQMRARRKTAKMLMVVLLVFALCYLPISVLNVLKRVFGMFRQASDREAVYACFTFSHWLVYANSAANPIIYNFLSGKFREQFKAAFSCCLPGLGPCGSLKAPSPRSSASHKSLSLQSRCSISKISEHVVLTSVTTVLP
OX1R antag-2: human HCRTR1 antagonism; O43613; CHO/OX1R cells, Fluo-8 calcium fluorescence, orexin A; inhibition, % at 5 µM; hit rate 0.43% among 330,000;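 active = inhibition above its plate's threshold, mean inhibition of all tested compounds on the plate plus 3 SD, cut at about 37% in these data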;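 also: 0% = orexin A challenge wells and 100% = SB-334867-A antagonist wells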
TAAR1 agonist: human TAAR1 agonism; Q96RJ0; CHO RD-HGA16 TAAR1, Fluo-8 calcium fluorescence; vehicle wells 0%, saturating PEA agonist 100%; activation, % at 3 µM; hit rate 0.99% among 360,000; AID 624467;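 active = activation above the mean activation of all test compounds in the run plus 3 SD, cut at about 38% in these data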
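Signal – calcium-sensitive Fluo-8 signal, excitation 470-495, emission 515-575 nm · System – RD-HGA16 (CHO) cells co-expressing Gα16 and hTAAR1 · Incubation – 17-24 h seeding, 75 min 37 °C dye, 30 min RT · Compound dosing – 3 µM single concentration · Repeats – no replicates (n 1)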
CHO parental Ca: signal in parental CHO cells, OX1R antagonist counter-screen | inhibition, % at 5.6 µM | AID 463079 | parental CHO-K1, ATP-induced calcium, Fluo-8 fluorescence | hit rate 0.63% among 330,000;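 active = inhibition above that plate's mean sample inhibition plus 3 SD, cut at about 26% in these data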;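 also: 0% = ATP-challenged DMSO wells and 100% = DMSO wells without ATP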
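Assay system: parental CHO cells; Read-out basis: percent inhibition of ATP-evoked calcium rise, normalized to controls; Benchmarks: ATP and no-ATP DMSO wells; Compound dosing: single nominal dose of 5.6 µM per compound; Signal: Fluo-8 calcium dye fluorescence; Also added: ATP as calcium-mobilizing challenge; Repeats: singlicate.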
GalR3 antag conf: confirmation of human galanin receptor 3 antagonists. shares compounds with GalR3 antag. HEK293 GalR3 CNG cAMP biosensor, membrane potential fluorescence; galR3 fused to GalR1 carboxy tail; challenged with forskolin and galanin at EC90. inhibition, % at 3 µM. hit rate 59% among 1,600;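 active = inhibition above the primary screen's cutoff, the mean inhibition of all screened compounds plus 3 SD, cut at about 13% in these data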;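 also: 0% = forskolin plus galanin and 100% = forskolin alone with DMSO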
HEK-CNG parental: counter-screen for GalR3 antagonists: nonspecific agonists in parental HEK-CNG cells; HEK293-CNG parental cells, cAMP membrane potential fluorescence; normalised: DMSO wells 0%, forskolin wells 100%; activation, % at 3 µM; shares compounds with GalR3 antag; AID 652268; hit rate 10% among 1,600; in the data active = activation above about 1.3%
* marks the source's active call; other numbers are inactive results; . = not tested or not shown. Only some compounds are listed: those with a hit (about 4.3% of all), similar ones and a draw of the others.

SMILES	TAAR1 antagonist	GalR3 antag	OX1R antag-1	OX1R antag-2	TAAR1 agonist	CHO parental Ca	GalR3 antag conf	HEK-CNG parental
O=C1C=C(c2c(O)ccc3ccccc23)c2ccccc2C1=O	48	23*	.	.	14	.	82*	-5
CCCc1cc(=O)[nH]c(SCC(=O)c2c(C)[nH]c3ccccc23)n1	-12	17*	13	-6	2	-15	4	1.7*
O=C(O)c1ccccc1NS(=O)(=O)c1cccc(-n2sc3ccccc3c2=O)c1	-7	33*	.	.	16	.	23*	0
COc1ccccc1Nc1ccncc1[N+](=O)[O-]	3	-3	38	6	1	-7	.	.
CCCCCCCCn1c2c(c(=N)c3ccccc31)CCC2	13	44*	.	.	8	.	62*	11*
COc1ccc(CCNc2ncnc3sc(C)cc23)cc1OC	37	86*	.	.	8	.	110*	0
CC(NCC1COc2ccccc2O1)C(=O)NCc1ccccc1 (configuration not stated)	8	13*	10	-11	1	-9	7	0
CCOC(=O)N1CCN(C(=O)CSCC(=O)Nc2nc(-c3ccc(C)cc3)cs2)CC1	-3	.	6	-31	0	-26	.	.
COc1cc(C(=O)NC2CCN(C)CC2)ccc1Nc1ncc2c(n1)N(C1CCCCC1)CCC(=O)N2C	-11	19*	.	.	12	.	13*	0
Cc1ccc(S(=O)(=O)N2CCCC(C(=O)Nc3cccnc3)C2)cc1 (configuration not stated)	7	-4	18	-36	16	-20	.	.
O=C(c1cc2sccc2n1Cc1ccc(F)cc1)N1CCN(c2nc3ccccc3s2)CC1	18	17*	38	26	2	37*	73*	1
COc1ccc(CNC(=O)c2sc(=O)n(Cc3ccc(-c4ccccc4)cc3)c2C)cc1OC	65*	26*	.	.	5	.	16*	-1
CC(=O)Nc1ccc(Br)c2ccccc12	-3	-1	8	-16	2	-7	.	.
CN(CC(=O)Nc1ccc(F)c(F)c1F)C(=O)C1(c2ccccc2)CC1	-7	-3	.	.	10	.	.	.
CCOC(=O)c1ccc(NC(=O)c2ccc(CN3CCc4ccccc4C3)cc2)cc1	24	71*	17	-12	4	-2	110*	0
CC(OC(=O)[C@H](C)N=C1NS(=O)(=O)c2ccccc21)C(=O)Nc1ccc(F)c(F)c1F (some centres not stated)	0	-5	.	.	1	.	.	.
O=C1[C@H](Cc2ccccc2)NCCCC[C@@H](c2ccc(Cl)cc2)N1Cc1ccccc1	17	.	.	.	39*	.	1	2.3*
CCCC(C(=O)Nc1cc(S(=O)(=O)N2CCOCC2)ccc1OC)c1ccccc1 (configuration not stated)	-17	-3	28	-30	3	-12	.	.
COc1ccccc1NC(=S)N1CCc2cc(OC)c(OC)cc2C1	4	0	18	-7	0	-9	.	.
CC1=C(C(=O)N2CCOCC2)CC(CC(=O)NCCCN(C)C)C(=O)N1Cc1ccc(F)cc1 (configuration not stated)	-5	-5	.	.	3	.	.	.
CC(OC(=O)c1nc(Cl)ccc1Cl)C(=O)NCc1ccccc1 (configuration not stated)	-20	-8	.	.	1	.	.	.
COc1ccccc1-c1nc2c3ccccc3nc(=S)n2[nH]1	-17	-11	29	-11	5	-4	.	.
COc1ccc(-c2c(C)nc3c(-c4ccsc4)cnn3c2N)cc1	9	-10	4	-1	4	-5	.	.
S=C(NCCCN1CCOCC1)N1CCN(c2nc(-c3ccc(Cl)cc3)cs2)CC1	41	20*	20	11	7	28	6	-1
CNc1snc(C)c1C(=O)OC(C)C(=O)c1ccc(F)cc1 (configuration not stated)	2	-2	15	-2	6	-20	.	.
SMILES	TAAR1 antagonist	GalR3 antag	OX1R antag-1	OX1R antag-2	TAAR1 agonist	CHO parental Ca	GalR3 antag conf	HEK-CNG parental
CCC(CC)c1nnc(NC(=O)Cc2c[nH]c3ccccc23)s1	-13	-5	.	.	33	.	.	.
CCOC(=O)C(=CNc1ccc(S(N)(=O)=O)cc1)C(=O)OCC	-12	13*	2	-19	5	-4	29*	1
CCOc1ccccc1C1NC(=O)c2ccccc2N1 (configuration not stated)	-23	13*	.	.	1	.	13*	1.4*
Cc1c(C(=O)N2CCc3ccccc32)cnn1C	9	.	11	-1	1	-18	6	0
Cc1c(C)c2ccc(O)c(CN3CCN(C)CC3)c2oc1=O	-19	0	.	.	0	.	.	.
COc1ccc(Br)cc1/C(C)=N/NC1=NCCN1	-3	85*	24	-12	18	-2	32*	2.1*
O=C(c1ccccc1)c1ccc(Cn2cc(-c3ccccc3)nn2)cc1	37	25*	38	-8	3	21	56*	0
FC(F)(F)c1cnc(NNC(=S)Nc2ccccc2Cl)c(Cl)c1	11	55*	30	1	21	8	4	0
Cc1nc(Nc2ccccc2)sc1C(=O)c1ccc(F)cc1	7	-13	8	-14	-2	-19	.	.
O=c1c(=O)n(CCO)n(CCO)c(=O)n1CCO	-6	-4	.	.	1	.	.	.
COc1cccc(NC(=O)CCc2nc(-c3ccccc3F)no2)c1	5	-6	3	0	7	-14	.	.
CC(=O)Nc1cccc(NC(=O)/C=C/c2ccc(S(=O)(=O)N3CCOCC3)cc2)c1	2	-4	11	10	2	-19	.	.
CCc1cc2ccc(C)cc2nc1SCC(=O)NNC(=O)c1ccco1	-14	-5	12	-27	9	-13	.	.
Cc1noc(C)c1NC(=O)N(C)C[C@H]1OCc2cnnn2CCCC(=O)N([C@@H](C)CO)C[C@H]1C	-17	-1	.	.	4	.	.	.
Oc1ccc(-c2n[nH]c(C(F)(F)F)c2-c2ccccc2)c(O)c1	32	47*	21	15	7	57*	89*	-2

Source: PubChem (The Scripps Research Institute Molecular Screening Center)
